Compound activity deposited in PubChem by several laboratories.
Calb biofilm kill = mixtures killing C. albicans biofilm; AID 1242; C. albicans biofilm persisters + clotrimazole, fluorescence viability; primary screen in compound mixtures of four per well; inhibition, % at 7.6 µM; 120,000 compounds, 0.02% hits;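 active = inhibition above 30.3% in the primary screen of four-compound pools, then above 30% when the compound was retested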;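 note: compounds exposed to preformed 24 h biofilms for 48 h; 0% = untreated biofilm control and 100% = clotrimazole plus chlorhexidine kill blank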
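Test system: C. albicans CAF4-2 wild-type biofilms; buffer or medium: RPMI/MOPS medium, pH 7.0; schedule: 24 h biofilm formation, then 48 h compound exposure, 37 °C; detection: Alamar Blue fluorescence; measure: percent inhibition of biofilm viability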
Mcl1-Bid inh = disrupts binding of human Mcl-1 to Bid peptide; Q07820; TR-FRET Mcl-1/Bid-Dy647 peptide binding, 1536-well; inhibition, % at 21.7 µM; 220,000 compounds, 0.97% hits;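 active = compounds that cut the binding signal by more than half at the single screening dose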;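 note: His-tagged Mcl-1 with europium anti-His antibody binding Bid BH3 peptide; 0% = Mcl-1 plus peptide wells and 100% = peptide-only wells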
Target sequence (Q07820 whole entry, looked up): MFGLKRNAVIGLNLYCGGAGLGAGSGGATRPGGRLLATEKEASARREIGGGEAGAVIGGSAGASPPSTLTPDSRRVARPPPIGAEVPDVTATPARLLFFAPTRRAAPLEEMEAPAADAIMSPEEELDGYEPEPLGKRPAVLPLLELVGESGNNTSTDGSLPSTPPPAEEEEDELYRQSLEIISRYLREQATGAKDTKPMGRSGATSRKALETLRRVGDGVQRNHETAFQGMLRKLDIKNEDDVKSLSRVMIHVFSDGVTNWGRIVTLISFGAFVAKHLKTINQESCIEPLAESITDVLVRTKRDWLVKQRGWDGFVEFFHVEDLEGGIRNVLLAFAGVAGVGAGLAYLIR
Mcl1-Noxa inh = disrupts binding of human Mcl-1 to Noxa peptide; Q07820; TR-FRET Mcl-1/Noxa peptide binding, 2 h; inhibition, % at 21.7 µM; 220,000 compounds, 1.5% hits;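 active = compounds that cut the protein-peptide binding signal by more than 50% relative to plate controls in a single-dose test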;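 note: His-tagged Mcl-1 with rhodamine Noxa BH3 peptide and terbium anti-His antibody; 0% = Mcl-1 plus Noxa peptide wells and 100% = peptide-only wells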
Arbovirus anti = arbovirus infection inhibition; arbovirus infection cell-based antiviral screen; inhibition, % at 10 µM; 200,000 compounds, 0.37% hits; in the data active = inhibition above about 30%
m-calpain inh = calpain II (pig) inhibition. purified calpain II, fluorogenic peptide substrate, 30 min. inhibition, % at 16 µM. 220,000 compounds, 0.37% hits;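 active = inhibition above about 50%, limit read from the data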
Bim-Mcl-1 = inhibitors of Bim-Mcl-1 interaction, human; inhibition, % at 10 µM; Q07820; AID 1009; Bead-based flow cytometry, Bim peptide-Mcl-1 binding; 190,000 compounds, 0.1% hits; in the data active = inhibition above about 40%;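 note: 0% = no compound tracer wells and 100% = peptide blocker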
Starred values were filed as active, the others as inactive; . = no result shown. Only some compounds are listed: those with a hit (about 2.8% of all), similar ones and a draw of the others.

SMILES	Calb biofilm kill	Mcl1-Bid inh	Mcl1-Noxa inh	Arbovirus anti	m-calpain inh	Bim-Mcl-1
Cc1n[nH]c(C)c1CCN(C)Cc1cn(C)nc1-c1ccccc1F	35.5	-10.6	7.2	1.9	-2.2	-2.0
O=C(CSc1nnc(NC(=O)C2CC2)s1)Nc1ccc2c(c1)OCCO2	25.3	-22.8	2.9	0.3	-18.6	-1.0
COc1cc(OC)cc(-c2nnc(SCC(=O)Nc3cccc(C(=O)O)c3)s2)c1	4.2	-5.6	12.2	21.2	-28.4	0.0
CCC/C(=N/NC(=O)c1ccccc1Cl)c1ccccc1	14.9	-9.5	4.8	-8.1	-13.2	-2.0
CC(C)(C)C1CCc2c(C(=O)NNC(=O)CCC(=O)O)csc2C1 (stereo not drawn)	8.1	-8.4	104.1*	5.1	-15.5	-6.0
N/C(=N\NC(=O)c1ccccc1)c1cc2ccccc2oc1=O	9.6	-34.5	-6.1	10.7	59.5*	3.0
COc1ccc(-c2nc3c(c(=O)[nH]c(=O)n3Cc3ccccc3)n2Cc2ccccc2)cc1	.	-14.2	-1.0	-25.7	-312.9	0.0
C#CCSc1nnnn1-c1ccc(OCC)cc1	18.5	-15.0	11.8	.	5.6	.
Cn1cc(S(=O)(=O)NCc2ccc(Cl)cc2)c(=O)n(C)c1=O	23.7	4.3	-2.7	.	-16.1	.
COc1ccc(C2C(C#N)=C(N)OC3=C2C(=O)CC(C)C3)c(OC)c1OC (stereo not drawn)	.	52.5*	17.6	10.2	-12.4	-6.0
CCCCC[C@H](O)/C=C/[C@@H]1[C@@H](C/C=C\CCCC(=O)OC)[C@@H](O)C[C@H]1O	6.2	98.4*	42.6	14.5	20.5	0.0
COc1ccc(OC)c(-c2cc(C3CCN(C(=O)OC(C)(C)C)CC3)[nH]n2)c1	15.6	-9.3	21.1	-16.9	-16.1	0.0
O=C1COc2ccc(N3C(=O)C=CC3=O)cc2N1	-1.8	-35.1	56.7*	-0.3	-36.6	-3.0
CC(NC(=O)CCCCCN1C(=O)c2ccccc2C1=O)c1ccc2c(c1)CCCC2 (stereo not drawn)	.	3.0	-0.7	14.5	57.2*	3.0
O=C(CCCl)N1CCCC2(CCCCC2)C1	19.5	-7.3	1.1	.	-24.4	.
COc1ccccc1NC1=C(NC(C)=O)C(=O)c2ccccc2C1=O	10.2	-39.0	77.9*	-9.0	0.3	8.0
Fc1ccccc1NC(=S)N1CCN(c2ccccn2)CC1	23.0	-15.5	-1.8	-1.6	6.0	-4.0
O=C(N/N=C/c1cccnc1)c1cccc(S(=O)(=O)N2CCCC2)c1	9.3	-32.2	1.0	7.2	-25.2	55.0*
Cc1nc(-c2nnc(SCC(=O)Nc3ccc(Cl)cc3)n2C)cs1	9.7	-7.3	-0.7	.	-19.1	.
Cc1cccc(Sc2nc(-c3ccccc3)ncc2C(=O)O)c1	13.1	-5.6	7.9	32.4*	-18.8	-6.0
Oc1c(C(c2ccc(Cl)cc2)N2CCCC2)cc(Cl)c2cccnc12 (stereo not drawn)	14.6	73.3*	21.6	-33.1	-62.5	-1.0
COc1ccc(-c2nc3ccccc3c(=O)n2CCOc2cccc(C)c2C)cc1	13.9	95.2*	10.8	15.1	-3.0	-4.0
COCCCNC(=O)/C(C#N)=C/c1ccc(OCC(=O)O)c(OC)c1	23.3	32.2	99.6*	1.4	6.0	1.0
COCCn1c(-c2cccc([N+](=O)[O-])c2)nc2c1c(=O)[nH]c(=O)n2Cc1ccccc1	13.8	-22.5	-6.4	10.2	10.6	-3.0
CC1=NOC(=O)/C1=C\c1ccc(-c2ccc(Br)cc2C(=O)O)o1	13.3	-114.8	15.9	6.0	23.3	0.0
SMILES	Calb biofilm kill	Mcl1-Bid inh	Mcl1-Noxa inh	Arbovirus anti	m-calpain inh	Bim-Mcl-1
COc1cccc(C2NC(=O)NC(C)=C2C(=O)Nc2ccc(C)cc2)c1OC (stereo not drawn)	.	-12.1	-14.7	5.3	-7.0	0.0
CC(=O)c1sc(N/N=C2\CC3CC2C(C)C3(C)C)nc1C (stereo not drawn)	9.8	2.1	6.8	-2.9	-0.7	0.0
COc1ccc(N(CC(=O)N2CCC(Cc3ccccc3)CC2)S(C)(=O)=O)cc1	18.5	-3.5	1.0	-2.2	22.5	0.0
COc1cc(Br)cc(-c2nc3c(c(=O)[nH]c(=O)n3Cc3ccccc3)n2C)c1O	.	-23.4	28.0	52.7*	-149.5	1.0
Cc1oc2cc(O)cc(C)c2c(=O)c1-c1cnn(-c2ccccc2)c1	.	13.8	-12.1	13.3	-24.6	-2.0
CN(C)/N=C/c1ccc(P(c2ccc(/C=N/N(C)C)o2)c2ccc(/C=N/N(C)C)o2)o1	9.2	-46.6	13.0	31.2*	-10.0	0.0
NNc1cc([N+](=O)[O-])cc2c1C(=O)N(Cc1ccccc1)S2=O (stereo not drawn)	6.3	-55.2	58.1*	1.9	-29.4	-5.0
